# High-throughput results (PubChem)
# DNMT1 inh: blocks human DNA methyltransferase DNMT1 | inhibition (reported as % activation of signal), % at 10 µM | DNMT1 molecular beacon, Hinp1I cleavage, fluorescence | actives 0.83% (n = 360,000) | AID 588458; in the data active = inhibition above about 50%
# Target sequence (P26358 504-1616 limits assumed): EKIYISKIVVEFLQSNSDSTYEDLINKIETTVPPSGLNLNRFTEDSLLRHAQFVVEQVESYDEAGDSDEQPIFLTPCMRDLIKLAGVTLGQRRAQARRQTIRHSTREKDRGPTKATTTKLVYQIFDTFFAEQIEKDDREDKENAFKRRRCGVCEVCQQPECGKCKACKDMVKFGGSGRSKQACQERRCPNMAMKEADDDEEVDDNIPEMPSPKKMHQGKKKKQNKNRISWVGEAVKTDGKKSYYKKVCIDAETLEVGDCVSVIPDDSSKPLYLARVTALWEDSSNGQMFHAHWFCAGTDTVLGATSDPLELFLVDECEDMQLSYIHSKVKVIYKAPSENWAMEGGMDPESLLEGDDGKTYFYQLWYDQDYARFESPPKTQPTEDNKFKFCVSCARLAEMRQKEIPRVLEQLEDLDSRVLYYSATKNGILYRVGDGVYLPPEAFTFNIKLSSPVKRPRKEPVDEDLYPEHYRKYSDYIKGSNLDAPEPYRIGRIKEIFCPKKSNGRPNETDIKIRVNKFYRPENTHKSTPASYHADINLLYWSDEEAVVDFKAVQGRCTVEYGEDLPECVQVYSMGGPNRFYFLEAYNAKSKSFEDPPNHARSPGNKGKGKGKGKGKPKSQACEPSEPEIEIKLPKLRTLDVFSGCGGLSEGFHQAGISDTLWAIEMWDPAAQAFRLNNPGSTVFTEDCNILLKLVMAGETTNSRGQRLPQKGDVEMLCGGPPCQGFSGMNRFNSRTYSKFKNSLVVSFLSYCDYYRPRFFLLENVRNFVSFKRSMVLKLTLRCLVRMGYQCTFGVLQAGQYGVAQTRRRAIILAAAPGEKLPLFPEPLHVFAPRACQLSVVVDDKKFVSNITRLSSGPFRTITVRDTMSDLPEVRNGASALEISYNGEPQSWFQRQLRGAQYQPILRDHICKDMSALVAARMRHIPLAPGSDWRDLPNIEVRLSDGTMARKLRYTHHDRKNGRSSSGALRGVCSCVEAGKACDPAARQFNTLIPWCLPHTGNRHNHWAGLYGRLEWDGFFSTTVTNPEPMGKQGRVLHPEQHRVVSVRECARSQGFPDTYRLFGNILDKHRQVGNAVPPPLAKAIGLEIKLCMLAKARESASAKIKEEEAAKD
# Scp1 inh: blocks human Scp-1 phosphatase activity; Q9GZU7; Recombinant Scp1, phosphopeptide, malachite green phosphate absorbance; inhibition, % at 20 µM; actives 0.88% (n = 340,000); AID 493091;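 active = inhibition above about 50% at 20 µM, limit read from the data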;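 note: plate controls were DMSO wells with enzyme for no effect and wells lacking enzyme for full effect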
#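 Test system: SCP-1 phosphatase catalytic domain, residues 76-261; measured by: colorimetric phosphate reagent with accelerator and stabiliser, absorbance at 630 nm; timing: enzyme reaction 45 min at room temperature, colour 5 min, stabilisation 30 min; also added: Phosphorylated 17-residue peptide substrate; compound dosing: one concentration, 20 µM, with 1.0% DMSO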
# STEP inh: blocks human striatal-enriched tyrosine phosphatase; AID 588621; P54829; actives 0.25% (n = 360,000); recombinant STEP, OMFP fluorogenic substrate, fluorescence; inhibition, % at 20 µM;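 active = inhibition at 20 µM, scaled per plate between control wells, above about 37%, limit read from the data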;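 note: 0% = DMSO with enzyme and substrate and 100% = substrate only without enzyme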
#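 medium = Bis-Tris buffer pH 6.0, 2.5 mM DTT, 0.005% Tween 20 | test system = STEP (striatal-enriched tyrosine phosphatase) enzyme, cell-free | measure = normalized % inhibition | compound dosing = 20 µM, 1% DMSO | also added = 25 µM OMFP | schedule = reaction 20 min, ambient temperature | measured by = fluorescence read at 480 nm ex / 540 nm em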
# LMPTP block: blocks human LMPTP phosphatase | AID 651560 | recombinant LMPTP-A, OMFP fluorogenic substrate, fluorescence intensity | actives 0.22% (n = 360,000) | inhibition, % at 20 µM;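 active = compounds that cut the enzyme signal by at least half of the control window in the single-dose screen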;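 note: plate controls were DMSO wells with enzyme plus substrate for no effect and substrate without enzyme for full effect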
#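 Test system: LMPTP-A, protein tyrosine phosphatase of low molecular weight; Input: 0.625 nM enzyme; Incubation: 50 min dark incubation at room temperature; Signal: endpoint fluorescence intensity from OMFP dephosphorylation; Read-out basis: % inhibition versus control wells.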
# SUMO1 PPI mod: SUMO1-SIM interaction modulation; inhibition, % at 20 µM; P63165; SUMO1 binding to a labelled peptide, TR-FRET, 1 h; actives 0.33% (n = 360,000); in the data active = inhibition above about 37%
# F508del corr: CFTR F508del correction in bronchial cells; activity (quench increase), % at 7.58 µM; CFBE cells, YFP halide quenching; stimulated with forskolin plus potentiator P3; % fluorescence drop versus neutral controls; AID 720511; actives 0.36% (n = 350,000);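 active = mean added fluorescence quench of at least 8% versus neutral control, with both replicates also reaching 8%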;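 note: cells transiently co-express mutant CFTR-F508del with the halide-sensitive YFP; corrector assay measuring rescue of mutant channel to the surface after 24 h compound exposure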
# DNMT1 interf DR: beacon fluorescence artifact, dose response counter-screen. shares compounds with DNMT1 inh. molecular beacon fluorescence, spectral interference counter-screen. IC50, µM. 200 tested, under 10 active. AID 602382; call rule not given here
# DNMT1 confirm: confirmation of human DNMT1 inhibitors; shares compounds with DNMT1 inh; DNMT1 molecular beacon HinP1I cleavage, fluorescence; inhibition, % at 10 µM; actives 8% (n = 2,300); AID 602385;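 active = average inhibition of at least 30% in the single-concentration confirmation test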
# Beacon interf: counter-screen for DNMT1 inhibitors: spectral interference; shares compounds with DNMT1 inh; DNMT1 molecular beacon spectral interference counterscreen, fluorescence 485/520; activation (fluorescence interference), % at 10 µM; actives 1% (n = 2,300); AID 602387;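 active = activation of at least 30% at 10 µM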;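 note: DNMT1 catalytic domain with a HinP1I cleavage step and a FAM/dabcyl DNA beacon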
# The depositor's hits bear a star; . = not tested or not shown. A selection: hits, their analogues and other compounds. The true share with any hit is near 1.6%.
SMILES,DNMT1 inh,Scp1 inh,STEP inh,LMPTP block,SUMO1 PPI mod,F508del corr,DNMT1 confirm,Beacon interf,others
Cc1ccc(N2C(=O)NC(=O)/C(=C/c3ccoc3)C2=O)cc1,93*,84*,95*,56*,102*,4,64*,-5,DNMT1 interf DR=>99
CCCCn1c(NC(=O)c2ccc(Br)o2)c(C(=O)OCC)c2nc3ccccc3nc21,70*,-3,-1,2,45*,-3,-1,-5,
CN(C)[C@@H]1C(=O)C(C(N)=O)=C(O)[C@@]2(O)C(=O)C3=C(O)c4c(O)ccc(Cl)c4[C@@](C)(O)C3C[C@@H]12 (some centres undefined),56*,-1,2,19,14,-2,2,0,
C/C=C(\C)C(=O)N[C@@H](c1ccccc1)[C@@H](O)C(=O)O[C@H]1C[C@@]2(O)[C@@H](OC(=O)c3ccccc3)C3[C@](C)(C(=O)[C@H](OC(C)=O)C(=C1C)C2(C)C)[C@H](O)C[C@H]1OC[C@@]31OC(C)=O (some centres undefined),-13,1,2,1,8,6,.,.,
O=C1C=C(N2CC2)c2ccccc2C1=O,121*,.,7,17,65*,0,88*,-10,DNMT1 interf DR=>99
CC=Cc1ccc2n(c1=O)C[C@H]1[C@H](CO)[C@@H](C(=O)OC)[C@@H]2N1CC1CCCCC1 (mixture of isomers),.,.,.,.,.,0,.,.,
N/C(=N\N=C/c1ccc(-c2ccc(O)c(C(=O)O)c2)o1)N[N+](=O)[O-],88*,80*,71*,30,27,.,96*,-4,DNMT1 interf DR=>99
CCCCCCn1c(=O)c(C(=O)Nc2ncccc2O)c(O)c2ccccc21,70*,0,7,20,15,-3,1,4,
CN1/C(=C\C=C2C(=O)NC(=S)NC2=O)C(C)(C)c2ccccc21,81*,0,-61,20,-35,1,55*,51*,
Cc1cccc(N2C(=O)NC(=O)/C(=C\c3cc(C)n(-c4sc5c(c4C#N)CCCC5)c3C)C2=O)c1C,71*,-7,3,3,54*,.,15,-3,
COCC#Cc1ccc([C@H]2[C@H](CO)N3CCCCN(C(=O)Cc4ccccn4)C[C@@H]23)cc1,.,.,.,.,.,0,.,.,
O=Cc1c(C(=O)O)n(Cc2ccc(Cl)cc2)c2ccccc12,95*,-3,-6,0,10,.,15,1,
C[C@@H]1CN([C@@H](C)CO)C(=O)c2c(c3ccccc3n2C)-c2ccccc2CO[C@@H]1CN(C)C(=O)Oc1ccccc1,.,.,.,.,.,3,.,.,
COc1ccc(/C=N/N=C(/N)N[N+](=O)[O-])c(OC)c1,3,0,1,-1,-10,.,.,.,
O=C(NC[C@H]1CC[C@@H]2NC[C@@H]2O1)C1CCCC1,.,.,.,.,.,-3,.,.,
O=C1NC(=S)NC(=O)C1=Cc1cccc2cc3ccccc3cc12,17,-7,0,-1,-15,-3,.,.,
CNS(=O)(=O)c1ccc(N=Cc2c(O)n(-c3cccc(C)c3)c(=O)[nH]c2=O)cc1,0,-5,-1,0,2,1,.,.,
CCN(CC)C(=O)c1ccc(N(Cc2ccccc2)S(C)(=O)=O)cc1,-1,-2,6,0,0,-1,.,.,
C=CCNC(=O)c1c(N)n(Cc2ccco2)c2nc3ccccc3nc12,102*,26,7,3,20,.,0,-1,
N#Cc1cccc(-c2ccc([C@H]3[C@H](CO)N4CCCCN(C(=O)Cc5ccncc5)C[C@@H]34)cc2)c1,.,.,.,.,.,1,.,.,
Cc1cc(/C=C2\C(=O)NC(=O)N(c3ccc(F)cc3)C2=O)c(C)n1-c1cccc(C(=O)O)c1,37,11,2,-1,23,1,.,.,
COc1ccc2c(c1)/C(=C/c1cnc[nH]1)C(=O)N2,0,-9,1,-1,-27,.,.,.,
